Data as given in ChEMBL document CHEMBL2021842, “COMPARE analysis of the toxicity of an iminoquinone derivative of the imidazo[5,4-f]benzimidazoles with NAD(P)H:quinone oxidoreductase 1 (NQO1) activity and computational docking of quinones as NQO1 substrates” (Bioorg Med Chem, 2012).
pIC50: −log10 of the molar value.

Tests used:
HeLa = test: Cytotoxicity against human HeLa cells assessed as reduction in mean cell viability after 72 hrs by MTT assay; assay type: functional, cell-based
In short: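 HeLa-CCL-2 cells in DMEM with 10% heat-inactivated FBS, 2 mM L-glutamine and nonessential amino acids. Plated at 1000 cells/well with 24 h adherence. Treated in ethanol (1% final) for 72 h at 37 °C under 5% CO₂, with ethanol controls. Absorbance of DMSO-dissolved formazan at 550 nm, 690 nm reference. IC₅₀ by nonlinear regression of percent viability.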

[1] = Cytotoxicity against human GM00637 cells assessed as reduction in mean cell viability after 72 hrs by MTT assay; assay type: cell-based; settings: GM00637, 72 h
In short: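 SV40-transformed normal skin fibroblasts (GM00637) in MEM Eagle–Earle BSS with 15% heat-inactivated FBS, 2 mM L-glutamine, 2× amino acids and vitamins. Seeded at 10,000 cells/well and left 24 h to adhere. Ethanol-delivered compound (1% final) for 72 h at 37 °C, 5% CO₂. MTT formazan in DMSO read at 550/690 nm. Viability relative to vehicle; IC₅₀ by nonlinear regression.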

DU-145 = test: Cytotoxicity against human DU145 cells assessed as reduction in mean cell viability after 72 hrs by MTT assay; assay type: functional, cell-based; settings: DU-145, 72 h
In short: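 DU-145 prostate cells in RPMI-1640 with 10% heat-inactivated FBS, penicillin–streptomycin and 2 mM L-glutamine. Seeded at 2000 cells/well and left 24 h to adhere. Compound added in ethanol (1% final) for 72 h at 37 °C, 5% CO₂, with ethanol-only controls. Formazan dissolved in DMSO and read at 550 nm (690 nm reference). IC₅₀ derived by nonlinear regression of viability versus vehicle.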

[2] = Solubility of the compound in organic solvent; assay type: physicochemical
[3] = Aqueous solubility of the compound; assay type: physicochemical; settings: buffer

Work on `CCCCn1cnc2c1C(=O)c1ncn(CCCC)c1C2=O` yielded a pIC50 (HeLa) of 6.36, a pIC50 [1] of 5.98 and a pIC50 (DU-145) of 5.87.

With `O=C1c2nc3n(c2C(=O)c2nc4n(c21)CCC4)CCC3` the solubility [2] was “Insoluble” and the solubility [3] was “Insoluble”.
